Test results reported in publication PMC9476207 (ACS Omega, 2022).

Experiments:
Type in all cases: cell-based, human
[1] = test system: A549 cells; assay: Apoptosis assay through DAPI staining; conditions: 18f at 5, 3 and 1.5 μM, 48 h, paclitaxel positive control
[2] = test system: A549 cells; assay: Reactive oxygen species; conditions: 18f at 5, 3 and 1.5 μM, 48 h
Method in brief: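 A549 cells (1 × 10^5, six-well) were grown 24 h, then exposed to test compound at 1.5, 3 and 5 μM for 48 h. 0.05% H2O2 positive control was added 1 h before the end. Cells were PBS-washed and loaded with DCFH-DA (10 mM as printed) for 30 min in the dark, rewashed, and viewed by inverted fluorescence microscopy.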

[3] = test system: A549 cells; assay: Loss of mitochondrial membrane potential; conditions: A549, 48 h
Method in brief: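 A549 cells (1 × 10^5/mL/well, six-well plates) were treated for 48 h with 1.5, 3.0 or 5.0 μM test compound; paclitaxel served as positive control. After an ice-cold PBS wash, cells took up rhodamine-123 (final 0.2 mM) for 20–30 min in the dark in the incubator. Cells were washed again and fluorescence was assessed qualitatively by microscopy.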

CC(=O)O[C@H]1C(=O)[C@@]2(C)[C@H]([C@H](OC(=O)c3ccccc3)[C@]3(O)C[C@H](OC(=O)[C@H](O)[C@@H](NC(=O)c4ccccc4)c4ccccc4)C(C)=C1C3(C)C)[C@]1(OC(C)=O)CO[C@@H]1C[C@@H]2O [paclitaxel]
nuclear morphological changes (DAPI staining) [1]: chromatin condensation, nuclear blebbing, and formation of apoptotic bodies
intracellular ROS (DCFDA fluorescence, qualitative) [2]: higher in the treated groups
loss of mitochondrial membrane potential (rhodamine-123 fluorescence) ([3]; 18f at 3.0 μM): quite similar
loss of mitochondrial membrane potential (rhodamine-123 fluorescence) ([3]; 18f at 5 μM, paclitaxel at its IC50 doses): maximum loss in the mitochondrial membrane potential
